Measured values: article PMC4401146 (Journal of Cellular and Molecular Medicine, 2008)
No end group written: not given here.

What was measured:
Assay type in all cases: biochemical
[1] = target: PMCA4 (Homo sapiens, UniProt P23634); experiment: PMCA Ca2+-Mg2+-ATPase in human erythrocyte ghosts, coupled enzyme assay
Method in brief: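 Human erythrocyte leaky ghosts were EDTA-washed to strip calmodulin; 0.2–0.4 mg protein per assay. Pyruvate kinase–LDH coupled NADH assay at 37°C in 30 mM imidazole-HCl pH 7.0 with 0.1 mM ouabain, 6 mM MgCl2, 0.5 mM ATP, 0.5 mM EGTA and 4 μg/ml calmodulin. Basal Mg2+-ATPase was subtracted from activity after CaCl2 addition. Ki came from a non-linear fit, saturating substrates; 3–4 measurements over 2–4 days.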

[2] = target: T1, PMCA1 (Oryctolagus cuniculus, UniProt Q00804); experiment: Ca2+-Mg2+-ATPase of rabbit duodenal mucosal PM rich fraction
T1 sequence (Q00804 1-1220): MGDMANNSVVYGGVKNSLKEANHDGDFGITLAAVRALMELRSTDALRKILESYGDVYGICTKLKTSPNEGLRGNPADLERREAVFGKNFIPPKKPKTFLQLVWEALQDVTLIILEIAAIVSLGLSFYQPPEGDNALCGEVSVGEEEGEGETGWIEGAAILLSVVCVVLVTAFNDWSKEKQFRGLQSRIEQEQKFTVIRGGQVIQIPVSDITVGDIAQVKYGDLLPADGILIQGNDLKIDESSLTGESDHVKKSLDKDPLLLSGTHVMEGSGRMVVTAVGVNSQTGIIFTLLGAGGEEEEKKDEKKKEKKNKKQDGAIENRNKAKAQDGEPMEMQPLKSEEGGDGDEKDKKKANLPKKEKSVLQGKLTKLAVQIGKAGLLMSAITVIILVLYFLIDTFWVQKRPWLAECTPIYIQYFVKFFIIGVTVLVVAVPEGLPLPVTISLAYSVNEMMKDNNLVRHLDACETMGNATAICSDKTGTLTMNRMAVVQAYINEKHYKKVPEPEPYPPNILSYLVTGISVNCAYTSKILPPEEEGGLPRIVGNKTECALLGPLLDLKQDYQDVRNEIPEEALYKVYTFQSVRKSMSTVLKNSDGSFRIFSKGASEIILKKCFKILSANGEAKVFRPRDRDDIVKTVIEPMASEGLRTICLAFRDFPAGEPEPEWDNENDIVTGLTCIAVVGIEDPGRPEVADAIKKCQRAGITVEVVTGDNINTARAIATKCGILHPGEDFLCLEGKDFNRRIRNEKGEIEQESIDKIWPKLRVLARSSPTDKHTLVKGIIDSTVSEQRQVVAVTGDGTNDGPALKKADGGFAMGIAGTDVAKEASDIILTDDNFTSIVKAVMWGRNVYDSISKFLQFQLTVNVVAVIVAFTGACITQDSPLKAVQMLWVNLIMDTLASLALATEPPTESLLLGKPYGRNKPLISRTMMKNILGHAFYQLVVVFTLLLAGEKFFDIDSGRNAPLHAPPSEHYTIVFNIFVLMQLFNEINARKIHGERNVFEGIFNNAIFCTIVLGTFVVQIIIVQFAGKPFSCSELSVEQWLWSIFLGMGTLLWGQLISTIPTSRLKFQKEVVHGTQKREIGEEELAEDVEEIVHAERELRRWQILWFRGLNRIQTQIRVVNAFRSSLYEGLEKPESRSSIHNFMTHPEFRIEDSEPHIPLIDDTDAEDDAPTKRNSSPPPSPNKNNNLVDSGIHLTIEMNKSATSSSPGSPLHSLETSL
Method in brief: (§1)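 Sources: a plasma membrane-enriched fraction from rabbit duodenal mucosa, rich in PMCA1 with little PMCA4, and microsomes from baculovirus-infected Sf9 cells expressing PMCA2 or PMCA3. Activity was followed by NADH loss in a coupled assay at 37°C: basal Mg2+-ATPase, then CaCl2 added, difference taken. Each day's mean control activity was 100%. Ki was fitted by non-linear regression; 3–4 measurements over 2–4 days.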

[3] = target: T2, PMCA2 (Homo sapiens, UniProt Q01814); experiment: Ca2+-Mg2+-ATPase of microsomes from overexpressing insect cells sf9
T2 sequence (Q01814 1-1243): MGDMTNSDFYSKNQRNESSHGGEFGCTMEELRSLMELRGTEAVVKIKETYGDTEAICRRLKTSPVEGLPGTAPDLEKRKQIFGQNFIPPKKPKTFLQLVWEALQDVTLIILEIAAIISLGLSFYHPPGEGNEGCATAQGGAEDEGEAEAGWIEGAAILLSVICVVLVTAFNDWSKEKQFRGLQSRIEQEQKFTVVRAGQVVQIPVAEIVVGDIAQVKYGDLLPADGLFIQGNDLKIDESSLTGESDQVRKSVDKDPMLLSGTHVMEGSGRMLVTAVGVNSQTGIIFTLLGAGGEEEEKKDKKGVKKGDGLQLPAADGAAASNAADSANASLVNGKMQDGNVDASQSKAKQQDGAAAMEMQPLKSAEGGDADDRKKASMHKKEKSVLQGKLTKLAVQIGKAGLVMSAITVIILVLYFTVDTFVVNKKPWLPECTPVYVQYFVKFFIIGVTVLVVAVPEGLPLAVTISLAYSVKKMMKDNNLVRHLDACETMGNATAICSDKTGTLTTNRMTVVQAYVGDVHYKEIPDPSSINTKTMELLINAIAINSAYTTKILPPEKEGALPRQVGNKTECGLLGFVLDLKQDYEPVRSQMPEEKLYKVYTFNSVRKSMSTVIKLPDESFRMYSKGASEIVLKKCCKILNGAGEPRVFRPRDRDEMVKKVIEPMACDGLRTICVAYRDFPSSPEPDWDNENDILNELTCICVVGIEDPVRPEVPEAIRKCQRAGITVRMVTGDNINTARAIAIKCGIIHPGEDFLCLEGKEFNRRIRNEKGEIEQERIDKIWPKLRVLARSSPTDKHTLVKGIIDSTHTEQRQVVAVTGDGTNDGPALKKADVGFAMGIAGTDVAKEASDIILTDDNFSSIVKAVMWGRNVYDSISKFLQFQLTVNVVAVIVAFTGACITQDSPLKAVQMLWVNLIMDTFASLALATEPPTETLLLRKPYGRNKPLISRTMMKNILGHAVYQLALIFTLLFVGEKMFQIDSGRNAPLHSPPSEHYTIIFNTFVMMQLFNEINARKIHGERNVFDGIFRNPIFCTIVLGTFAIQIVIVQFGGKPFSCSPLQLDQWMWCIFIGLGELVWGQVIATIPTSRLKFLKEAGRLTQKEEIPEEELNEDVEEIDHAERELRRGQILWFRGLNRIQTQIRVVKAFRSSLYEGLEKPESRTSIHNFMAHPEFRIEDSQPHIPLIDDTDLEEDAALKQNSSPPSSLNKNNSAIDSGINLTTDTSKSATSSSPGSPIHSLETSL
Method in brief: as §1

[4] = target: T3, PMCA3 (Homo sapiens, UniProt Q16720); experiment: as above
T3 sequence (Q16720 1-1220): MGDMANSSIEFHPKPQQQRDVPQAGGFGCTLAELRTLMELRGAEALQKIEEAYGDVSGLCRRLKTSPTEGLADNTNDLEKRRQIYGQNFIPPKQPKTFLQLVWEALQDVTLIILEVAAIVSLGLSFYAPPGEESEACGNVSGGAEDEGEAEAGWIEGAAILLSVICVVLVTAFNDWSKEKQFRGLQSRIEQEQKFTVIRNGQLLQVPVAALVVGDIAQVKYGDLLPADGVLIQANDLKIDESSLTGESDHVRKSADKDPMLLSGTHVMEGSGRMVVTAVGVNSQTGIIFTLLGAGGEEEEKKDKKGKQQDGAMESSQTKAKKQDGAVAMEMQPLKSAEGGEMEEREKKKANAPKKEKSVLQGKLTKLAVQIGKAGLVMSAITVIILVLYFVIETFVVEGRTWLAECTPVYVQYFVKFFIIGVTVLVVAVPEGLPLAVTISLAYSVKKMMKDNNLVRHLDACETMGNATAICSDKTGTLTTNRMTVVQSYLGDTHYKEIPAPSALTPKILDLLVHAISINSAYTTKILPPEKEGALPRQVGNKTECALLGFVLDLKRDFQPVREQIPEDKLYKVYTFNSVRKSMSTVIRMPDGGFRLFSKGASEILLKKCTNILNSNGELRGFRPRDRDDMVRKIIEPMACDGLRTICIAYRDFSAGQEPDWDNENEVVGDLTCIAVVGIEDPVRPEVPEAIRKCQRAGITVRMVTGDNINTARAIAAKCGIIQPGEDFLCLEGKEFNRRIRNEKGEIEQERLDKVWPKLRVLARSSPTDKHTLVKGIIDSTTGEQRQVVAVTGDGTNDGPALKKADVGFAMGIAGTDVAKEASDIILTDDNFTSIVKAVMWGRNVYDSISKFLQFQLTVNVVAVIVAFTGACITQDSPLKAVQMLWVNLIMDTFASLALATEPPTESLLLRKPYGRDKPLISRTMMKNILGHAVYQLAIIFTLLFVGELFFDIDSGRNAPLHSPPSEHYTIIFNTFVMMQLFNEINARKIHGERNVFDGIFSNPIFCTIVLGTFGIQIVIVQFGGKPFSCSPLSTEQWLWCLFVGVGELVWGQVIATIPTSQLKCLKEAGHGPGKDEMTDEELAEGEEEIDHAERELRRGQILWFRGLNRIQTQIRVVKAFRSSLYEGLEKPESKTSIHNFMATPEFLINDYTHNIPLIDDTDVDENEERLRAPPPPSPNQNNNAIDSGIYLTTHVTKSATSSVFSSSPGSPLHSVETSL
Method in brief: as §1

Ki [1]: 2300 ± 300 nM
Ki [2]: 21 ± 6 µM
Ki [3]: 40 ± 10 µM
Ki [4]: 67 ± 8 µM
Substance: TAWSEVLDLLRRGGGSK-NH2 [caloxin 1c2]
